Experimental data: ChEMBL document CHEMBL2203235, “Optimization of a natural product-based class of γ-secretase modulators” (J Med Chem, 2012)

Tests used:
[1] = Modulation of gamma secretase in CHO-2B7 cells assessed as reduction in amyloid beta 40 level after 5 hrs by MSD ELISA; type: cell-based; details: Cricetulus griseus, CHO-2B7, 5 h
[2] = Metabolic stability in human liver microsomes assessed as compound remaining at 1 uM at 60 mins by LC/MS/MS analysis in presence of NADPH; type: ADME, Microsome; details: read-out: Stability
[3] = Metabolic stability in human liver microsomes assessed as compound remaining at 1 uM at 60 mins by LC/MS/MS analysis in absence of NADPH; type: ADME, Microsome; details: liver microsomes, read-out: Stability
Method in brief: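 Human liver microsomes were run without NADPH as a qualitative read of susceptibility to enzymatic hydrolysis. The read-out was percent parent remaining at 60 min.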

[4] = Modulation of gamma secretase in CHO-2B7 cells assessed as reduction in amyloid beta 42 level after 5 hrs by MSD ELISA; type: cell-based; details: Cricetulus griseus, CHO-2B7, 5 h
[5] = Modulation of gamma-secretase assessed as reduction in amyloid beta 42 level by cell based assay
[6] = Modulation of gamma-secretase assessed as reduction in amyloid beta 40 level by cell based assay
[7] = Modulation of gamma-secretase assessed as increase in amyloid beta 38 level at 800 nM by cell based assay relative to control
Liver microsomes = assay: Metabolic stability in human liver microsomes at 1 uM after 60 mins by LC/MS/MS analysis; details: 1 h
CHO-2B7 [8] = assay: Modulation of gamma secretase in CHO-2B7 cells assessed as reduction in amyloid beta 40 level at 4 mM after 5 hrs by MSD ELISA; type: cell-based; design: scale not given: the % may be the effect or the level left; details: Cricetulus griseus
[9] = Ratio of drug uptake in brain to plasma in CD1 mouse at 3 mg/kg, iv at 6 hrs; type: ADME, organism-based; design: dose 3 mg/kg, route intravenous; details: brain and plasma, read-out: BPR
Method in brief: (§1)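 CD-1 mice dosed by the IV route. Plasma and brain drug concentrations were measured at 6 h post dose, or at 2 h for one analogue. The brain-to-plasma ratio was calculated from these concentrations and used to rank CNS penetration.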

[10] = Drug uptake in CD1 mouse brain at 3 mg/kg, iv at 6 hrs; type: ADME, organism-based; design: dose 3 mg/kg, route intravenous; details: read-out: Drug uptake; method in brief: as §1
[11] = Plasma concentration in CD1 mouse at 3 mg/kg, iv at 6 hrs; type: ADME, organism-based; design: dose 3 mg/kg, route intravenous; method in brief: as §1
CHO-2B7 [12] = assay: Modulation of gamma secretase in CHO-2B7 cells assessed as reduction in amyloid beta 40 level at 100 uM after 5 hrs by MSD ELISA; type: cell-based; design: scale not given: the % may be the effect or the level left; details: Cricetulus griseus
[13] = Ratio of drug uptake in brain to plasma in CD1 mouse at 1 mg/kg, iv at 6 hrs; details: brain and plasma
[14] = Drug uptake in CD1 mouse brain at 1 mg/kg, iv at 6 hrs
[15] = Plasma concentration in CD1 mouse at 1 mg/kg, iv at 6 hrs
CHO-2B7 [16] = assay: Modulation of gamma secretase in CHO-2B7 cells assessed as reduction in amyloid beta 40 level at 4 uM after 5 hrs by MSD ELISA; type: cell-based; design: scale not given: the % may be the effect or the level left; details: Cricetulus griseus
CHO-2B7 [17] = assay: Modulation of gamma secretase in CHO-2B7 cells assessed as reduction in amyloid beta 40 level at 20 uM after 5 hrs by MSD ELISA; type: cell-based; design: scale not given: the % may be the effect or the level left; details: Cricetulus griseus

Structure (SMILES) | IC50 [1] [nM] | remaining at 1 h, 1 µM [3] [%] | IC50 [4] [nM] | Stability (Liver microsomes) | further results
CC(=O)O[C@@H]([C@H]1C[C@@H](C)[C@H]2[C@H](O1)[C@H](O)[C@@]1(C)[C@@H]3CC[C@H]4C(C)(C)[C@@H](O[C@H]5CNCCO5)CC[C@@]45C[C@@]35CC[C@]21C)C(C)(C)O | 2200 | 7 | 70 | – | remaining at 1 h, 1 µM [2]: 3%
C[C@@H]1C[C@H]([C@H](O)C(C)(C)O)O[C@H]2[C@H]1[C@@]1(C)CC[C@@]34C[C@@]35CC[C@H](O[C@H]3CNCCO3)C(C)(C)[C@@H]5CC[C@H]4[C@]1(C)[C@H]2O | – | 112 | 1600 | – | remaining at 1 h, 1 µM [2]: 40%
C[C@@H]1C[C@H]([C@H](O)C(C)(C)O)O[C@H]2[C@H]1[C@@]1(C)CC[C@@]34C[C@@]35CC[C@H](O[C@H]3CN(C6COC6)CCO3)C(C)(C)[C@@H]5CC[C@H]4[C@]1(C)[C@H]2O | – | 107 | ≥ 20000 | – | remaining at 1 h, 1 µM [2]: 81%
CC(C)C[C@H](C(=O)O)c1cc(-c2ccc(C(F)(F)F)cc2)cc(-c2ccc(C(F)(F)F)cc2)c1 | – | – | – | – | IC50 [5]: 260 nM; IC50 [6]: 9100 nM; Activity [7]: 240%
CCO[C@@H]([C@H]1C[C@@H](C)[C@H]2[C@H](O1)[C@H](O)[C@@]1(C)[C@@H]3CC[C@H]4C(C)(C)[C@@H](O[C@H]5CN(CC(=O)N6CCC6)CCO5)CC[C@@]45C[C@@]35CC[C@]21C)C(C)(C)O | – | – | 250 | Stable | Activity (CHO-2B7 [8]): 39%
CCO[C@@H]([C@H]1C[C@@H](C)[C@H]2[C@H](O1)[C@H](O)[C@@]1(C)[C@@H]3CC[C@H]4C(C)(C)[C@@H](O[C@H]5CNCCO5)CC[C@@]45C[C@@]35CC[C@]21C)C(C)(C)O | 1400 | 28 | 91 | Stable | Kp at 6 h [9]: 1.67; concentration at 6 h [10]: 320 nM; concentration at 6 h [11]: 192 nM
CC(=O)O[C@@H]([C@H]1C[C@@H](C)[C@H]2[C@H](O1)[C@H](O)[C@@]1(C)[C@@H]3CC[C@H]4C(C)(C)[C@@H](OC(=O)NC5CNC5)CC[C@@]45C[C@@]35CC[C@]21C)C(C)(C)O | 15000 | 21 | 47 | – | IC50 [5]: 47 nM
CCO[C@@H]([C@H]1C[C@@H](C)[C@H]2[C@H](O1)[C@H](O)[C@@]1(C)[C@@H]3CC[C@H]4C(C)(C)[C@@H](O[C@H]5CN(C6COC6)CCO5)CC[C@@]45C[C@@]35CC[C@]21C)C(C)(C)O | 4600 | 94 | 270 | Stable | Kp at 6 h [9]: 0.5; concentration at 6 h [10]: 12 nM; concentration at 6 h [11]: 24 nM
CC(=O)OC[C@H]1C[C@@H](C)[C@H]2[C@H](O1)[C@H](O)[C@@]1(C)[C@@H]3CC[C@H]4C(C)(C)[C@@H](O[C@H]5CN(C(=O)CC6CC6)CCO5)CC[C@@]45C[C@@]35CC[C@]21C | – | 23 | 240 | – | Activity (CHO-2B7 [12]): 66%
CCO[C@@H]([C@H]1C[C@@H](C)[C@H]2[C@H](O1)[C@H](O)[C@@]1(C)[C@@H]3CC[C@H]4C(C)(C)[C@@H](OC(=O)N(C)C5CN(C)C5)CC[C@@]45C[C@@]35CC[C@]21C)C(C)(C)O | 4300 | – | 61 | Stable | Kp at 6 h [13]: 0.1; concentration at 6 h [14]: 56 nM; concentration at 6 h [15]: 566 nM
COc1cc(/C=C2\CCCN([C@@H](C)c3ccc(F)cc3)C2=O)ccc1-n1cnc(C)c1 | – | – | – | – | IC50 [5]: 62 nM; IC50 [6]: 280 nM; Activity [7]: 280%
CC(C)CC[C@H](c1ccc(Cl)cc1)N1CC[C@@H](CC(=O)O)C[C@H]1c1ccc(C(F)(F)F)cc1 | – | – | – | – | IC50 [5]: 100 nM; IC50 [6]: 8400 nM; Activity [7]: 280%
CCO[C@@H]([C@H]1C[C@@H](C)[C@H]2[C@H](O1)[C@H](O)[C@@]1(C)[C@@H]3CC[C@H]4C(C)(C)[C@@H](OC(=O)NCCN5CCC5)CC[C@@]45C[C@@]35CC[C@]21C)C(C)(C)O | – | – | 220 | Stable | Activity (CHO-2B7 [16]): 41%
CC(=O)O[C@@H]([C@H]1C[C@@H](C)[C@H]2[C@H](O1)[C@H](O)[C@@]1(C)[C@@H]3CC[C@H]4C(C)(C)[C@@H](O[C@H]5CN([C@H]6CCNC6=O)CCO5)CC[C@@]45C[C@@]35CC[C@]21C)C(C)(C)O | – | 3 | 170 | – | remaining at 1 h, 1 µM [2]: 63%
CCO[C@@H]([C@H]1C[C@@H](C)[C@H]2[C@H](O1)[C@H](O)[C@@]1(C)[C@@H]3CC[C@H]4C(C)(C)[C@@H](O[C@H]5CN(CC(F)F)CCO5)CC[C@@]45C[C@@]35CC[C@]21C)C(C)(C)O | – | – | 540 | Stable | Activity (CHO-2B7 [8]): 37%
CCO[C@@H]([C@H]1C[C@@H](C)[C@H]2[C@H](O1)[C@H](O)[C@@]1(C)[C@@H]3CC[C@H]4C(C)(C)[C@@H](O[C@H]5CN(CC(=O)N(C)C)CCO5)CC[C@@]45C[C@@]35CC[C@]21C)C(C)(C)O | – | – | 270 | Stable | Activity (CHO-2B7 [8]): 38%
CC(C)[C@@H](OC(=O)N1CCC1)[C@H]1C[C@@H](C)[C@H]2[C@H](O1)[C@H](O)[C@@]1(C)[C@@H]3CC[C@H]4C(C)(C)[C@@H](OC(=O)N5CCN(C)CC5)CC[C@@]45C[C@@]35CC[C@]21C | 8200 | – | 170 | Stable | Kp at 6 h [13]: 0.03; concentration at 6 h [14]: 14 nM; concentration at 6 h [15]: 450 nM
CCO[C@@H]([C@H]1C[C@@H](C)[C@H]2[C@H](O1)[C@H](O)[C@@]1(C)[C@@H]3CC[C@H]4C(C)(C)[C@@H](O[C@H]5CN(C)CCO5)CC[C@@]45C[C@@]35CC[C@]21C)C(C)(C)O | 4500 | – | 250 | Stable | Kp at 6 h [13]: 0.76; concentration at 6 h [14]: 16 nM; concentration at 6 h [15]: 21 nM
CC(=O)O[C@@H]([C@H]1C[C@@H](C)[C@H]2[C@H](O1)[C@H](O)[C@@]1(C)[C@@H]3CC[C@H]4C(C)(C)[C@@H](O[C@@H]5OC[C@@H](O)[C@H](O)[C@H]5O)CC[C@@]45C[C@@]35CC[C@]21C)C(C)(C)O | – | – | – | – | IC50 [5]: 60 nM
CCO[C@@H]([C@H]1C[C@@H](C)[C@H]2[C@H](O1)[C@H](O)[C@@]1(C)[C@@H]3CC[C@H]4C(C)(C)[C@@H](OC(=O)N5CCN(CCOC)CC5)CC[C@@]45C[C@@]35CC[C@]21C)C(C)(C)O | – | – | 320 | Stable | Kp at 6 h [13]: 0.03; concentration at 6 h [14]: 8 nM; concentration at 6 h [15]: 261 nM; Activity (CHO-2B7 [17]): 51%
CC(=O)O[C@@H]([C@H]1C[C@@H](C)[C@H]2[C@H](O1)[C@H](O)[C@@]1(C)[C@@H]3CC[C@H]4C(C)(C)[C@@H](O[C@H]5CN(C6COC6)CCO5)CC[C@@]45C[C@@]35CC[C@]21C)C(C)(C)O | – | 1 | 170 | – | Activity (CHO-2B7 [17]): 35%; remaining at 1 h, 1 µM [2]: 1%
CCO[C@@H]([C@H]1C[C@@H](C)[C@H]2[C@H](O1)[C@H](O)[C@@]1(C)[C@@H]3CC[C@H]4C(C)(C)[C@@H](OC(=O)N5CCN(C)CC5)CC[C@@]45C[C@@]35CC[C@]21C)C(C)(C)O | 5000 | – | 68 | Stable | Kp at 6 h [13]: 0.13; concentration at 6 h [14]: 12 nM; concentration at 6 h [15]: 95 nM
